The source made the active and inactive calls. The rule behind the calls is not given here.
Columns and labels:
[1] = biological target: T1, Neuropeptide Y receptor type 1 (Homo sapiens, UniProt P25929); assay: Displacement of [3H]-UR-MK114 from Y1R in human SK-N-MC cells; assay type: cell-based
T1 sequence (P25929 whole entry): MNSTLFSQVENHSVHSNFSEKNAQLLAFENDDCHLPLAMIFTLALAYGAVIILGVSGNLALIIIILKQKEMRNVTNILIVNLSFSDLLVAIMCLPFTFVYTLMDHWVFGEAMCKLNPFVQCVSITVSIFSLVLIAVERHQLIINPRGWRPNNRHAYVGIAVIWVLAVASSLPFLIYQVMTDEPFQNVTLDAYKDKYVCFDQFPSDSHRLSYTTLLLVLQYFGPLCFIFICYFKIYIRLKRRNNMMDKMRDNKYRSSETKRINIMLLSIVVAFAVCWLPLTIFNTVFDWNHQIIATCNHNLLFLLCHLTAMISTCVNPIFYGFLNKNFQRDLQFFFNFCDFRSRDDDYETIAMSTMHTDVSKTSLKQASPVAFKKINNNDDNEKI

[2] = biological target: T2, Neuropeptide Y receptor type 1 (Homo sapiens) (UniProt P25929); assay: Antagonist activity at Y1R in human HEL cells assessed as inhibition of pNPY induced [Ca2+] mobilisation; assay type: functional, cell-based
T2 sequence (whole entry): T1 sequence (P25929 whole entry)

[3] = Chemical stability in aqueous buffer assessed as compound decomposition after 90 mins at pH 7 by HPCL; assay type: physicochemical; details: read-out: Activity
Outline: (§1)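 Compound at 50 µM final (from 1 mM DMSO stock) in PBS pH 7.0, 20 °C; aliquots at 20 and 90 min diluted with acetonitrile/H2O/1% TFA, analysed by RP-HPLC (220 nm); release of parent argininamide quantified against a five-point calibration curve (0.3–25 µM).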

[4] = Chemical stability in aqueous buffer assessed as compound decomposition after 20 mins at pH 7 by HPCL; assay type: physicochemical; details: read-out: Activity; outline: as §1
[5] = biological target: T2, Neuropeptide Y receptor type 1 (Homo sapiens); assay: Antagonist activity at Y1R in human MCF-7 cells at 50 nM after 5 to 8 mins by fluorescence confocal microscopy; assay type: functional, cell-based; details: MCF7
Outline: (§2)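 MCF-7-Y1 cells (MCF-7 subclone with 2–3-fold higher Y1R expression) pretreated 48 or 72 h with 1 nM 17β-estradiol; live-cell confocal imaging of fluorescent ligand (50–80 nM) after 5–23 min at rt in Leibovitz L15; non-specific binding with excess BIBP 3226 (5 µM or 80–125-fold); autofluorescence control.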

[6] = Chemical stability of the compound in DMSO at below 0 degC; assay type: physicochemical
[7] = biological target: Neuropeptide Y receptor type 4 (Homo sapiens, UniProt P50391); assay: Displacement of Cy5-[K4]-hpp from human Y4R expressed in CHO cells by flow cytometry; assay type: cell-based
Chain of Neuropeptide Y receptor type 4 (P50391 whole entry): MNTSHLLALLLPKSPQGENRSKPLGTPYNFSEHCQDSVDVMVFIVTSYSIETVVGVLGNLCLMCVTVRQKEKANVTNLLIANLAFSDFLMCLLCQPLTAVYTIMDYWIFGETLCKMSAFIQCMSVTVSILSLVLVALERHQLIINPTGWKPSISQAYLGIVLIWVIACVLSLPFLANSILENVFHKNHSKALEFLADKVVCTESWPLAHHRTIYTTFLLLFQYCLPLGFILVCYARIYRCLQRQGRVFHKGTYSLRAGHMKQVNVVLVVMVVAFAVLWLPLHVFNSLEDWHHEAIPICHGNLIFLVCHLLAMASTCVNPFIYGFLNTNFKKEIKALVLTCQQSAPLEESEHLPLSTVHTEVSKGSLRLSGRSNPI
Outline: (§3)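 Flow cytometric displacement of labelled peptides: Cy5-[K4]-hPP on CHO-Y4 cells; Dy-635-pNPY or Cy5-pNPY on CHO-Y2 and HEC-1B-Y5 cells. Test ligands only at 1 and 10 µM or at 0.3 and 1 µM; for the red-excitable ligand, its own fluorescence without peptide was subtracted.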

[8] = biological target: T1, Neuropeptide Y receptor type 1; assay: Displacement of [3H]-UR-MK114 from Y1R in human SK-N-MC cells by radioligand competition binding
[9] = biological target: T3, Neuropeptide Y receptor type 5 (Homo sapiens, UniProt Q15761); assay: Displacement of Dy-635-pNPY from human Y5R expressed in HEC-1B cells by flow cytometry
T3 sequence (Q15761 whole entry): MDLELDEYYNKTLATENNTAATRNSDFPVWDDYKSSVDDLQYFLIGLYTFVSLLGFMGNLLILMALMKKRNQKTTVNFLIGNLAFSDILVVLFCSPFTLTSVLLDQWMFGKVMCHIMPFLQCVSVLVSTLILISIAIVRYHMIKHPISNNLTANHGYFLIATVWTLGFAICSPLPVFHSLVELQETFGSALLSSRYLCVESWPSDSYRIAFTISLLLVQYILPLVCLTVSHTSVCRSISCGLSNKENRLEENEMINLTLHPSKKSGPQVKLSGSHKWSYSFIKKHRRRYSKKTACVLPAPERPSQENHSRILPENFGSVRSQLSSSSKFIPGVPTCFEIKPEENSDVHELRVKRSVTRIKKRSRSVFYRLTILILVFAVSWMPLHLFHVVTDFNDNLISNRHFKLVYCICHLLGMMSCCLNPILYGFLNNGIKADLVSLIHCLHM

[10] = biological target: T4, Neuropeptide Y receptor type 2 (Homo sapiens, UniProt P49146); assay: Displacement of Dy-635-pNPY from human Y2R expressed in CHO cells by flow cytometry; assay type: cell-based; outline: as §3
T4 sequence (P49146 whole entry): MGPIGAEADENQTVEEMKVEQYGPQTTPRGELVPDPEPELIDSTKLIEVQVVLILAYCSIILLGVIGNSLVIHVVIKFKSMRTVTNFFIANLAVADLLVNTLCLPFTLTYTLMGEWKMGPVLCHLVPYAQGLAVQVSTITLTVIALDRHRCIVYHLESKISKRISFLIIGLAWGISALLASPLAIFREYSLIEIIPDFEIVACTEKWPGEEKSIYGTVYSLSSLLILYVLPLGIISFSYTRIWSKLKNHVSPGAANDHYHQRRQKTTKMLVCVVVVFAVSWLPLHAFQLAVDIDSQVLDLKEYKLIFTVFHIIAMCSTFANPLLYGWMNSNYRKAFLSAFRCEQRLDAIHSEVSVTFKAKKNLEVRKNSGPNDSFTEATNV

[11] = biological target: T2, Neuropeptide Y receptor type 1 (Homo sapiens); assay: Antagonist activity at Y1R in human MCF-7 cells at 80 nM after 23 mins by fluorescence confocal microscopy; assay type: functional, cell-based; details: MCF7; outline: as §2
[12] = biological target: T1, Neuropeptide Y receptor type 1; assay: Binding affinity at Y1R in human MCF-7 cells by flow cytometry; assay type: cell-based, MCF7
Outline: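 MCF-7-Y1 cells given 1 nM 17β-estradiol 3 days beforehand, trypsinised, suspended at 0.5–1 × 10^6 cells/mL in HEPES-buffered saline, 1% DMSO; saturation with fluorescent ligand 1–50 nM (non-specific: 200-fold BIBP 3226) or competition against 10 nM labelled ligand (0.03–3000 nM competitor); 15 min dark, rt; 635 nm excitation, FL-4 readout, 20,000 gated events.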

[13] = biological target: T2, Neuropeptide Y receptor type 1 (Homo sapiens); assay: Antagonist activity at Y1R in human MCF-7 cells at 50 nM after 12 to 15 mins by fluorescence confocal microscopy; assay type: functional, cell-based; details: MCF7; outline: as §2

Row | SMILES | Ki [1] | Kb [2] | degraded at 1.5 h [3] | degraded at 20 min [4] | Activity [5] | Stability [6] | IC50 [7] | Ki [7] | Ki [8] | IC50 [9] | Ki [9] | IC50 [10] | Ki [10] | Activity [11] | Kd [12] | Activity [13]
1 | Cc1cc(/C=C/c2cc3c4c(c2)CCCN4CCC3)cc(C)[n+]1CCN(CCNC(=O)CCCCC(=O)/N=C(\N)NCCC[C@@H](NC(=O)C(c1ccccc1)c1ccccc1)C(=O)NCc1ccc(O)cc1)CCNC(=O)CCCCC(=O)/N=C(\N)NCCC[C@@H](NC(=O)C(c1ccccc1)c1ccccc1)C(=O)NCc1ccc(O)cc1.O=C([O-])C(F)(F)F | 61 nM | 1.2 nM | < 0.5% | 0% |  | 12 months |  |  |  |  |  |  |  |  |  | 
2 | Cc1cc(/C=C/c2cc3c4c(c2)CCCN4CCC3)cc(C)[n+]1CCN(CCNC(=O)CCCNC(=O)CCCC(=O)/N=C(\N)NCCC[C@@H](NC(=O)C(c1ccccc1)c1ccccc1)C(=O)NCc1ccc(O)cc1)CCNC(=O)CCCNC(=O)CCCC(=O)/N=C(\N)NCCC[C@@H](NC(=O)C(c1ccccc1)c1ccccc1)C(=O)NCc1ccc(O)cc1.O=C([O-])C(F)(F)F | 56 nM | 1 nM |  |  |  | 12 months |  |  |  |  |  |  |  | Active |  | 
3 | CN(C)c1ccc(/C=C/C=C/c2sc3ccccc3[n+]2CCCC(=O)NCCCCNC(=O)/N=C(/N)NCCC[C@@H](NC(=O)C(c2ccccc2)c2ccccc2)C(=O)NCc2ccc(O)cc2)cc1.O=C([O-])C(F)(F)F | 26 nM | 0.7 nM | 0% | 0% |  | 12 months | > 1000 nM | > 500 nM | 26 nM | > 1000 nM | > 400 nM | > 1000 nM | > 500 nM |  | 5 nM | Active
4 | Cc1cc(/C=C\C=C2\N(C)c3ccc4ccccc4c3C2(C)C)cc(C)[n+]1CCOCCOCCNC(=O)CCCCCCC(=O)/N=C(/N)NCCC[C@@H](NC(=O)C(c1ccccc1)c1ccccc1)C(=O)NCc1ccc(O)cc1.O=C([O-])C(F)(F)F | 130 nM | 7.8 nM |  |  |  | 12 months |  |  |  |  |  |  |  |  |  | 

Now those with a lower Ki [1], led by results:

Row | Ki [1] | Kb [2] | degraded at 1.5 h [3] | degraded at 20 min [4] | Activity [5] | Stability [6] | IC50 [7] | Ki [7] | Ki [8] | IC50 [9] | Ki [9] | IC50 [10] | Ki [10] | Activity [11] | Kd [12] | Activity [13] | SMILES
5 | 23 nM | 12 nM | < 0.5% | 0% | Active | 12 months |  |  |  |  |  |  |  |  |  |  | Cc1cc(/C=C/c2cc3c4c(c2)CCCN4CCC3)cc(C)[n+]1CCCCCC(=O)/N=C(/N)NCCC[C@@H](NC(=O)C(c1ccccc1)c1ccccc1)C(=O)NCc1ccc(CNC(N)=O)cc1.O=C([O-])C(F)(F)F
6 | 24 nM | 11 nM |  |  | Active | 12 months |  |  |  |  |  |  |  |  |  |  | Cc1cc(/C=C/C=C/c2ccc(N(C)C)cc2)cc(C)[n+]1CCOCCOCC(=O)/N=C(/N)NCCC[C@@H](NC(=O)C(c1ccccc1)c1ccccc1)C(=O)NCc1ccc(O)cc1.O=C([O-])C(F)(F)F
7 | 22 nM | 6 nM | 2.6% | 1% | Active | 12 months | > 10000 nM | > 3000 nM | 22 nM | > 10000 nM | > 5000 nM | > 10000 nM | > 3000 nM |  |  |  | Cc1cc(/C=C/c2cc3c4c(c2)CCCN4CCC3)cc(C)[n+]1CCNC(=O)CCCC(=O)/N=C(/N)NCCC[C@@H](NC(=O)C(c1ccccc1)c1ccccc1)C(=O)NCc1ccc(O)cc1.O=C([O-])C(F)(F)F

— ChEMBL document CHEMBL1773009, “Red-fluorescent argininamide-type NPY Y1 receptor antagonists as pharmacological tools” (Bioorg Med Chem, 2011)
